Assays:
[1] = Selectivity ratio of Ki for dopamine D1 receptor to Ki for dopamine D2 receptor
D(2) dopamine receptor = D(2) dopamine receptor (Homo sapiens, UniProt P14416); assay: Binding affinity to dopamine D2 receptor
[2] = Displacement of [3H]SCH-23390 from dopamine D1-like receptor in porcine striatal homogenates after 30 mins by scintillation counting; format: tissue-based, Sus scrofa
Method in brief: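 Fresh porcine striatum was homogenized in 20 mM Hepes/0.32 M sucrose (pH 7.4), and the P2 membrane pellet was washed in 50 mM Tris (pH 7.4) and stored at -80 °C. Incubation was 30 min at 37 °C, then filtration and scintillation counting. Values are means ± SEM of 4-11 independent experiments.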

Sus scrofa = organism: Sus scrofa; assay: Selectivity ratio of Ki for dopamine D2-like receptor in porcine striatal homogenates to Ki for dopamine D1-like receptor in porcine striatal homogenates; format: tissue-based
[3] = Displacement of [3H]spiperone from dopamine D2-like receptor in porcine striatal homogenates after 30 mins by scintillation counting; format: tissue-based, Sus scrofa

Chain of D(2) dopamine receptor (P14416 whole entry): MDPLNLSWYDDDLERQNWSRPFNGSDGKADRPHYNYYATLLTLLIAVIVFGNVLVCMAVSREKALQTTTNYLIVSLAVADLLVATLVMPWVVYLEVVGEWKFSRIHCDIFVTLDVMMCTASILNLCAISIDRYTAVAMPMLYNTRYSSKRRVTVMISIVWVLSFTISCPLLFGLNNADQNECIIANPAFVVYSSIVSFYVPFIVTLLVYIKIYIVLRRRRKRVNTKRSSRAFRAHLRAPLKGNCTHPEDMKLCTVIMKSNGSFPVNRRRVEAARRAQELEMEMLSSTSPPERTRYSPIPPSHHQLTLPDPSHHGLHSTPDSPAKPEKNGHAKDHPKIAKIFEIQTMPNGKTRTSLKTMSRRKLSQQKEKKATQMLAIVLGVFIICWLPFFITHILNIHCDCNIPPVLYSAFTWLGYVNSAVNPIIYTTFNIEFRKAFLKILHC

| SMILES | Ratio Ki [1] | Ki (D(2) dopamine receptor) [nM] | Ki [2] [nM] | Ratio Ki (Sus scrofa) | Ki [3] [nM] |
| --- | --- | --- | --- | --- | --- |
| CCc1ccc2c(c1)[C@@H]1c3cc(O)c(O)cc3CC[C@H]1NC2 | 14.5 | 420 | – | – | – |
| Oc1cc2c(cc1O)[C@H]1c3ccccc3CN[C@@H]1CS2 (racemic) | – | – | 200 | 15 | 2500 |
| Oc1cc2c(cc1O)[C@H]1c3cc(F)ccc3CN[C@@H]1CO2 (racemic) | – | – | 110 | 8.5 | 740 |
| Cc1ccc2c(c1)[C@@H]1c3cc(O)c(O)cc3CC[C@H]1NC2 | 34.7 | – | – | – | – |
| Cc1ccc2c(c1)[C@@H]1c3cc(O)c(O)cc3OC[C@H]1NC2 (racemic) | – | – | 150 | 55 | 6800 |
| Oc1cc2c(cc1O)[C@H]1c3cc(C(F)(F)F)ccc3CN[C@@H]1CO2 (racemic) | – | – | 570 | 14 | 6900 |
| CN1CCc2cc(Cl)c(O)cc2[C@@H](c2ccccc2)C1 | – | – | 0.46 | – | – |
| CCc1ccc2c(c1)[C@@H]1c3cc(O)c(O)cc3OC[C@H]1NC2 (racemic) | – | – | 180 | 49 | 6400 |

— ChEMBL document CHEMBL1932931, “Analogues of doxanthrine reveal differences between the dopamine D1 receptor binding properties of chromanoisoquinolines and hexahydrobenzo[a]phenanthridines” (Eur J Med Chem, 2012)
